Results pooled from the literature.
Target: Serine/threonine-protein kinase ULK1 (ULK1, Homo sapiens, UniProt O75385)
Residues used in one study (O75385 1-1050): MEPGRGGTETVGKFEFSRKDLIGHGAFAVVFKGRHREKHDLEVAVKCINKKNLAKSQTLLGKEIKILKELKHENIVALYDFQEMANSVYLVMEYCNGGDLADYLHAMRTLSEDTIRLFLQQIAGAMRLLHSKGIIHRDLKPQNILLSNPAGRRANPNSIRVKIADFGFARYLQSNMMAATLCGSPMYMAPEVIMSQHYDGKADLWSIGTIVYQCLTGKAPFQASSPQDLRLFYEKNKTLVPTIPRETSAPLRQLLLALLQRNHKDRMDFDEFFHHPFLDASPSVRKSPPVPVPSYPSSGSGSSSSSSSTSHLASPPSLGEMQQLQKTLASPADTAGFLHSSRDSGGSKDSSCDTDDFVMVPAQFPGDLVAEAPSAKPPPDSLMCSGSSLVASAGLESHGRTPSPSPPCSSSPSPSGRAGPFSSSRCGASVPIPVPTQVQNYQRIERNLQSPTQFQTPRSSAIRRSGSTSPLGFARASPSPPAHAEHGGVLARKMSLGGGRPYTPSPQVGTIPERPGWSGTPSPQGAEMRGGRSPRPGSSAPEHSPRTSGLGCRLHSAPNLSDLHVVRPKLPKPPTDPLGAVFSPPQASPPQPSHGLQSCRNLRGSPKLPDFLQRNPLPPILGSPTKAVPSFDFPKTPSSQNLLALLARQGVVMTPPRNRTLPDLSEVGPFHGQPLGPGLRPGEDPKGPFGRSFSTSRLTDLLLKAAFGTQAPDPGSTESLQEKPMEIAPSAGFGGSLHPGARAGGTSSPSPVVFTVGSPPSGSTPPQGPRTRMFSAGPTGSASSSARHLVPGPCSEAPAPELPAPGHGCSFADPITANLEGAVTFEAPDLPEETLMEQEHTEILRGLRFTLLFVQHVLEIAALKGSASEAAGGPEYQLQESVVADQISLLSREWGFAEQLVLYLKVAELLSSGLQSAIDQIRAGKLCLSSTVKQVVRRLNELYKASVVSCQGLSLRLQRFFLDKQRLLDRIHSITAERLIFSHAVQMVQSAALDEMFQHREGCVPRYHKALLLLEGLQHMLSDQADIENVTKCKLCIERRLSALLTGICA

Compound	effect on	technique	tested at	remaining binding
C[C@@H]1CN(c2cc(-c3nn(C)c4ccc(OC5(C)CC5)cc34)ncn2)C[C@H](C)O1	cell-free assay	competition with immobilised ligand	1 µM	76%
Cc1cnn2ncc(-c3ccnc(N(C)C)n3)c2c1	binding		1 µM	100%
Cc1cnc(Nc2ccc(C(=O)N3CCC(N4CCCC4)CC3)cc2)nc1-c1cc2ccccc2s1	binding	competition with immobilised ligand	1 µM	1.2%
CNC(=O)[C@@H]1CC[C@@H](n2c(-c3ccc4cnccc4c3)nc3ccc(C(=O)NCc4cccc(C(N)=O)c4)cc32)C1	binding	competition with immobilised ligand	1 µM	100%
CN(C)c1nccc(-c2cnn3ncccc23)n1	binding		1 µM	96%
CCN1CCN(Cc2ccc(C(=O)Nc3ccc(C)c(Oc4ccc5c(c4)CC(=O)N5)c3)cc2C(F)(F)F)CC1	binding	competition with immobilised ligand	1 µM	100%
F[C@@H]1CCN(c2nccc(-c3cnn4ncccc34)n2)C1	binding		1 µM	89%
CN(C)CC#Cc1ccc(OCCCc2sc(N3CCc4cccc(C(=O)Nc5nc6ccccc6s5)c4C3)nc2C(=O)O)c(F)c1	cell-free assay	competition with immobilised ligand	1 µM	100%
c1cncc(-c2cccc(Nc3nccc(NC4CCCCC4)n3)c2)c1	binding	competition with immobilised ligand	10 µM	100%
O=C(c1ccc(Nc2ncc(Cl)c(-c3ccc(Cl)s3)n2)cc1)N1CCC(N2CCCC2)CC1	binding	competition with immobilised ligand	1 µM	1.8%
CN(C)c1nccc(-c2cnc3ncccn23)n1	binding		1 µM	71%
COc1ccc2c(O[C@@H]3C[C@H]4C(=O)N[C@]5(C(=O)O)CC5/C=C\CCCCC[C@H](NC(=O)OC5CCCC5)C(=O)N4C3)cc(-c3csc(NC(=O)C(C)C)n3)nc2c1C (stereo partly drawn)	cell-free assay	competition with immobilised ligand	1 µM	93%
O=C(NCCCN1CCOCC1)c1ccc(Nc2nccc(-c3cc4ccccc4s3)n2)cc1	binding	competition with immobilised ligand	1 µM	52%
N[C@H]1CCN(c2nccc(-c3cnn4ncccc34)n2)C1	binding		1 µM	100%
CNCc1ccccc1-c1csc([C@H](C)Nc2nc(C)nc3cc(OC)c(OC)cc23)c1	cell-free assay	competition with immobilised ligand	1 µM	91%
O=C(Nc1c[nH]nc1C(=O)NC1CCNCC1)c1cc(F)cc(F)c1	binding	competition with immobilised ligand	1 µM	100%
CCS(=O)(=O)c1cc2cc(C[C@](O)(CC(C)(C)c3ccc(F)cc3C(N)=O)C(F)(F)F)[nH]c2cn1	cell-free assay	competition with immobilised ligand	1 µM	100%
CNC(=O)c1ccccc1Nc1cc(Nc2ccc(N3CCOCC3)cc2OC)ncc1C(F)(F)F	binding	competition with immobilised ligand	1 µM	< 10%
COc1ccnn2ncc(-c3ccnc(N(C)C)n3)c12	binding		1 µM	100%
c1ccc(N2CCN(Cc3nc4ccccc4[nH]3)CC2)nc1	binding	competition with immobilised ligand	1 µM	100%
FC(F)(F)Oc1cccc(-c2cnc3ccc(-c4ccncc4)nn23)c1	binding	competition with immobilised ligand	5 µM	82%
